The record followed here is ChEMBL document CHEMBL4334422, “Toxicities and beneficial protection of H2S donors based on nonsteroidal anti-inflammatory drugs” (Medchemcomm, 2019).

Data set [1] concerns Rattus norvegicus. Put plainly: Cardioprotective activity in SHR rat assessed as change in muscle fiber mitochondria at 10 mg/kg, ip administered for 14 days by TEM analysis. The class given is functional, organism-based. The gist of the method: (§1)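 SHRs were given 10 mg·kg⁻¹ intraperitoneally per day for 14 consecutive days, with an ibuprofen comparator and a normal control. Myocardial tissue was then removed. Sections were HE-stained for light microscopy and also examined by transmission electron microscopy at 6000, 10000 and 20000-fold.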

For data set [2], the system named is Rattus norvegicus. Put plainly: Antihypertensive activity in ip dosed spontaneously hypertensive Wistar kyoto rat assessed as reduction in diastolic arterial pressure administered for 6 hrs and measured every 30 mins post treatment by tail-cuff method. The class given is functional, organism-based. Put shortly:
(§2)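 Male SHRs (8 weeks, 300 ± 25 g; 6 per group), given compound intraperitoneally once daily at 8 am in 0.5% (w/v) sodium carboxymethyl cellulose/DMSO 3/1 (v/v), 2 mL·kg⁻¹. Vehicle-treated SHR and WKY controls. SBP, DBP and heart rate were measured by tail-cuff on awake, restrained rats before dosing, then every 30 min for 6 h. Values are mean ± SD of four independent experiments.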

The test system of data set [3] is Rattus norvegicus. The data set is described as follows: Cardioprotective activity in SHR rat assessed as change in muscle fiber nature at 10 mg/kg, ip administered for 14 days by TEM analysis. The class given is functional, organism-based. The gist of the method: as §1
Data set [4] can be described thus: Cardiotoxicity in SHR rat assessed as thin myocardial fiber formation at 10 mg/kg, ip administered for 14 days by H and E staining based microscopic assay. The class given is toxicity, organism-based. The note with it: in vivo, 336 h. Put shortly:
as §1

Data set [5] deals with Rattus norvegicus. Put plainly: Antihypertensive activity in spontaneously hypertensive Wistar kyoto rat assessed as reduction in diastolic arterial pressure at 10 mg/kg, ip administered for 6 hrs and measured every 30 mins post treatment by tail-cuff method. The class given is functional. Put shortly: as §2
For data set [6], the system named is Rattus norvegicus. The data set is described as follows: Antihypertensive activity in spontaneously hypertensive Wistar kyoto rat assessed as reduction in systolic arterial pressure at 40 mg/kg, ip administered for 6 hrs and measured every 30 mins post treatment by tail-cuff method. The class given is functional. Put shortly:
as §2

Data set [7] relates to Rattus norvegicus. The data set is described as follows: Antihypertensive activity in spontaneously hypertensive Wistar kyoto rat assessed as reduction in systolic arterial pressure at 10 mg/kg, ip administered for 6 hrs and measured every 30 mins post treatment by tail-cuff method. The class given is functional. Put shortly: as §2
The subject of data set [8] is Rattus norvegicus. Put plainly: Antihypertensive activity in spontaneously hypertensive Wistar kyoto rat assessed as reduction in diastolic arterial pressure at 20 mg/kg, ip administered for 6 hrs and measured every 30 mins post treatment by tail-cuff method. The class given is functional. Put shortly:
as §2

Data set [9] deals with Rattus norvegicus. Put plainly: Cardioprotective activity in SHR rat assessed as change in myocardial disk dissociation at 10 mg/kg, ip administered for 14 days by TEM analysis. The class given is functional, organism-based. The gist of the method: as §1
The subject of data set [10] is Rattus norvegicus. The data set is described as follows: Antihypertensive activity in spontaneously hypertensive Wistar kyoto rat assessed as reduction in systolic arterial pressure at 20 mg/kg, ip administered for 6 hrs and measured every 30 mins post treatment by tail-cuff method. The class given is functional. Put shortly: as §2
In data set [11] the test system is Rattus norvegicus. The data set is described as follows: Cardioprotective activity in SHR rat assessed as neatly arrange myofibrils at 10 mg/kg, ip administered for 14 days by TEM analysis. The class given is functional, organism-based. The gist of the method:
as §1

Data set [12] relates to Rattus norvegicus. Put plainly: Antihypertensive activity in spontaneously hypertensive Wistar kyoto rat assessed as reduction in diastolic arterial pressure at 40 mg/kg, ip administered for 6 hrs and measured every 30 mins post treatment by tail-cuff method. The class given is functional. The gist of the method: as §2
Data set [13] is described as follows: Toxicity in Wistar kyoto rat assessed as swollen hepatocytes at 10 mg/kg, ip administered for 14 days by H and E staining based assay. The class given is organism-based. The note with it: in vivo, 336 h. Put shortly: (§3)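 WKY rats were dosed intraperitoneally at 10 mg/kg daily for 14 days, using the 10% 1,3-propanediol vehicle, with a vehicle control group. Liver and kidney were collected and fixed immediately in 4% glutaraldehyde. Sections were stained with haematoxylin and eosin and scored for structural change under light microscopy.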

The nature of data set [14]: Toxicity in Wistar kyoto rat assessed as hepatic sinus congestion at 10 mg/kg, ip administered for 14 days by H and E staining based assay. The class given is organism-based. The note with it: in vivo, 336 h. Put shortly:
(§4)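 WKY rats were given 10 mg·kg⁻¹ intraperitoneally daily for 14 days, with vehicle-treated controls. Liver and kidney were collected and fixed in 4% glutaraldehyde. Tissue was examined after HE staining by light microscopy and by transmission electron microscopy at 6000, 10000 and 20000-fold.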

Data set [15] in a line: Toxicity in Wistar kyoto rat assessed as central venous in liver at 10 mg/kg, ip administered for 14 days by H and E staining based assay. The settings on record: in vivo, 336 h. The class given is organism-based. Put shortly: as §4
Data set [16] can be described thus: Toxicity in Wistar kyoto rat assessed as congestion in renal tissue at 10 mg/kg, ip administered for 14 days by H and E staining based assay. The class given is organism-based. The note with it: in vivo, 336 h. Put shortly:
as §4

The nature of data set [17]: Toxicity in Wistar kyoto rat assessed as swollen renal cells at 10 mg/kg, ip administered for 14 days by H and E staining based assay. The class given is organism-based. The note with it: in vivo, 336 h. The gist of the method: as §3
The nature of data set [18]: Toxicity in Wistar kyoto rat assessed as loose cytoplasm in kidney tissue at 10 mg/kg, ip administered for 14 days by H and E staining based assay. The class given is organism-based. The settings on record: in vivo, 336 h. The gist of the method: as §3
Data set [19] in a line: Toxicity in Wistar kyoto rat assessed as intact hepatic lobule structure at 10 mg/kg, ip administered for 14 days by H and E staining based assay. The class given is organism-based. The note with it: in vivo, 336 h. Put shortly: as §3
Data set [20] is described as follows: Toxicity in Wistar kyoto rat assessed as visible gaps in hepatocytes at 10 mg/kg, ip administered for 14 days by H and E staining based assay. The class given is organism-based. The settings on record: in vivo, 336 h. Put shortly: as §3
Data set [21] can be described thus: Cardiotoxicity in SHR rat assessed as myocardial fibers thickening at 10 mg/kg, ip administered for 14 days by H and E staining based microscopic assay. The class given is toxicity, organism-based. The settings on record: in vivo, 336 h. The gist of the method: as §1
Data set [22] can be described thus: Toxicity in Wistar kyoto rat assessed as a large amount of exudation in glomerulus at 10 mg/kg, ip administered for 14 days by TEM assay. The class given is organism-based. The settings on record: in vivo, 336 h. Put shortly: as §4
Data set [23] in a line: Toxicity in Wistar kyoto rat assessed as visible gaps in kidney tissue at 10 mg/kg, ip administered for 14 days by H and E staining based assay. The class given is organism-based. The settings on record: in vivo, 336 h. Put shortly:
as §3

Data set [24] is described as follows: Toxicity in Wistar kyoto rat assessed as swollen gastric cell at 10 mg/kg, ip administered for 14 days by H and E staining based optical microscopic method. The class given is organism-based. The settings on record: in vivo, 336 h. The gist of the method: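 WKY rats, 3 per group, were dosed for 14 days, with the compound at 10 mg/kg per dose and the ibuprofen comparator at 6.1 mg/kg. Rats were anaesthetised with ether and killed by cervical dislocation. Stomach and intestine were sectioned at 5-10 µm, stained with haematoxylin and eosin, and examined by optical microscopy.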

Data set [25] is described as follows: Toxicity in Wistar kyoto rat assessed as chromatin edge collection in liver tissue at 10 mg/kg, ip administered for 14 days by TEM assay. The note with it: in vivo, 336 h. The class given is organism-based. Put shortly: as §4
Data set [26] is described as follows: Toxicity in Wistar kyoto rat assessed as swollen glomerular endothelial cells at 10 mg/kg, ip administered for 14 days by TEM assay. The class given is organism-based. The note with it: in vivo, 336 h. Put shortly:
(§5)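 After 14 days of daily intraperitoneal dosing at 10 mg/kg in WKY rats, with vehicle controls, liver and kidney were fixed in 4% glutaraldehyde. Ultrastructure was examined by transmission electron microscopy at 6000-, 10000- and 20000-fold magnification.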

Data set [27] in a line: Toxicity in Wistar kyoto rat assessed as stromal hyperplasia at 10 mg/kg, ip administered for 14 days by TEM assay. The class given is organism-based. The note with it: in vivo, 336 h. The gist of the method: as §5
The nature of data set [28]: Toxicity in Wistar kyoto rat assessed as increase in lipid droplets in cytoplasm in liver tissue at 10 mg/kg, ip administered for 14 days by TEM assay. The settings on record: in vivo, 336 h. The class given is organism-based. Put shortly:
as §5

Data set [29] in a line: Toxicity in Wistar kyoto rat assessed as swollen proximal convoluted tubule cells at 10 mg/kg, ip administered for 14 days by H and E staining based assay. The class given is organism-based. The settings on record: in vivo, 336 h. Put shortly:
as §3

The structures appear in SMILES notation. Active and inactive are the calls of the source. No cut-off for these calls is given here.

As for `CC(=O)Nc1ccc(OC(=O)CCCCC2CCSS2)cc1` (stereo not drawn), the result in the data set on Rattus norvegicus [1], in the data set with Rattus norvegicus [3], in the data set on Rattus norvegicus [9] and with Rattus norvegicus [11] was Active. In addition, the Activity result was “Dose-dependent effect” in the data set on Rattus norvegicus [2]; “Active” in [4]; 115.3 mmHg in the data set on Rattus norvegicus [6]; 110.9 mmHg in the data set with Rattus norvegicus [8]; 127.6 mmHg in the data set with Rattus norvegicus [10]; 99.4 mmHg in the data set on Rattus norvegicus [12]. Also, the Diastolic arterial pressure in the data set on Rattus norvegicus [5] is on record as 113.8 mmHg. Besides, the Systolic arterial pressure with Rattus norvegicus [7] amounted to 139.1 mmHg.

In the case of `CC(C)Cc1ccc(C(C)C(=O)Oc2ccc(-c3cc(=S)ss3)cc2)cc1` (stereo not drawn), the Activity result in data set [13], in [14], in data set [15], in data set [16], in data set [17] and in data set [18] was “Toxic” each time. In addition, the Activity with Rattus norvegicus [6] is recorded as 135.1 mmHg; in data set [19], “Non-Toxic”; in the data set with Rattus norvegicus [8] it was 115.1 mmHg; with Rattus norvegicus [10] it was 136.7 mmHg; in the data set with Rattus norvegicus [12] it was 112.4 mmHg; in data set [20] it was “Toxic”. Besides, the Diastolic arterial pressure with Rattus norvegicus [5] was found to be 116.3 mmHg. The Systolic arterial pressure in the data set with Rattus norvegicus [7] was 142.9 mmHg.

For the compound `CC(C)Cc1ccc(C(C)C(=O)Oc2ccc(C(N)=S)cc2)cc1` (stereo not drawn), the Activity entry in data set [13] was “Toxic”; in data set [21] it was “Active”; in data set [22], “Toxic”; in data set [23], “Toxic”; in data set [14] it was “Toxic”; in [24], “Non-Toxic”. The Activity result is “Toxic” in data set [25]; “Dose-dependent effect” with Rattus norvegicus [2]; “Toxic” in [15]; “Toxic” in [18]; “Toxic” in [26]; “Active” in data set [4]. The Activity entry in [27] is on record as “Toxic”; in data set [28], “Toxic”; in data set [19], “Non-Toxic”; in data set [20], “Toxic”; in data set [29] it was “Toxic”.
